Assay [1] concerns the target T1, Prostaglandin G/H synthase 1 (Mus musculus, UniProt P22437).
T1 sequence (P22437 whole entry): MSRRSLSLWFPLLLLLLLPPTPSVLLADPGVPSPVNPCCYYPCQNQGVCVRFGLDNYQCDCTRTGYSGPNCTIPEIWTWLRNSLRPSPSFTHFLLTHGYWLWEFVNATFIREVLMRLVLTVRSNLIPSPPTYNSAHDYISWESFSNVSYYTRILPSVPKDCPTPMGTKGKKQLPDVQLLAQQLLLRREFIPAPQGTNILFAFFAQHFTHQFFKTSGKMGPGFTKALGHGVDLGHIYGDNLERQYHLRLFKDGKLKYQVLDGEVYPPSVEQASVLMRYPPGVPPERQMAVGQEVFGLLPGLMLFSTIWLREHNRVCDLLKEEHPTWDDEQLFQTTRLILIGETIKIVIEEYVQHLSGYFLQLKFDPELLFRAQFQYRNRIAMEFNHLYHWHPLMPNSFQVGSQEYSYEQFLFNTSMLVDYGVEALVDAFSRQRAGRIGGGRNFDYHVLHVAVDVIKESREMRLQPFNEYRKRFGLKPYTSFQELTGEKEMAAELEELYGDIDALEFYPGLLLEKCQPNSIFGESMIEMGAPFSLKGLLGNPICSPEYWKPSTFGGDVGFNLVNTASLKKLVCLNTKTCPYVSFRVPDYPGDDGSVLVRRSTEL
Kind of assay: Ability to inhibit Prostaglandin G/H synthase 1 by using freshly harvested mouse peritoneal macrophages.

In assay [2] the target is T2, Prostaglandin G/H synthase 2 (Mus musculus, UniProt Q05769).
T2 sequence (Q05769 whole entry): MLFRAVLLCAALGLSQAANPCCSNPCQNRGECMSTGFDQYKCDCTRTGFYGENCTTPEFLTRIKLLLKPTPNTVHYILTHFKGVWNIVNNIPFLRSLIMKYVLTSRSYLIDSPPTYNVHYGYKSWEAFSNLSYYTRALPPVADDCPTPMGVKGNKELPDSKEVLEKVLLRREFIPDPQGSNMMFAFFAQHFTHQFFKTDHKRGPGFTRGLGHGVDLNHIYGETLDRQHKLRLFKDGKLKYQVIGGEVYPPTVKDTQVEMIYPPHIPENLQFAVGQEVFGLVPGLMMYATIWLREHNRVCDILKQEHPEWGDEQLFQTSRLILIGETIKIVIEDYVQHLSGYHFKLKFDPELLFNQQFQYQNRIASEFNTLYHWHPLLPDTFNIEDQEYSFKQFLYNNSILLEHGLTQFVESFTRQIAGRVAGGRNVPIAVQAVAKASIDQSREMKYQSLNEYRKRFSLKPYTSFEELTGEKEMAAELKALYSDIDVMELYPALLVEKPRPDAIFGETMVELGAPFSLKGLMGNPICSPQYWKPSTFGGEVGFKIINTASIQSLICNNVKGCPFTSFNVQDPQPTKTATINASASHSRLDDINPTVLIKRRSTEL
Kind of assay: Ability to inhibit Prostaglandin G/H synthase 2 by using freshly harvested mouse peritoneal macrophages.

Assay [3] relates to Rattus norvegicus. Kind of assay: In vivo inhibitory activity against carrageenan induced paw edema in Sprague-Darley rats after oral administration of the compound. Format: functional. The method in brief:
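Sprague–Darley rats were given compound orally at 3 mg/kg body weight. Read-out was percent inhibition of paw edema, using five animals per group.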
(The carrageenan paw model is a standard test of acute inflammation.)

The species named for assay [4] is Rattus norvegicus. Kind of assay: Effective dose required for the inhibition of adjuvant arthritis in Sprague-Darley rats. Type of assay: functional. Put shortly: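 Adjuvant-induced arthritis in Sprague–Darley rats, with compound dosed daily (mg/kg/day).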

The values that follow come from ChEMBL document CHEMBL1133997, “2,2-Dimethyl-4,5-diaryl-3(2H)furanone derivatives as selective cyclo-oxygenase-2 inhibitors” (Bioorg Med Chem Lett, 2001).

As usually defined, the IC50 is the concentration needed to halve the response being measured. The term Inhibition denotes the percentage by which the read-out fell short of the control. Low values mean a weak effect, high ones a strong effect. In general, ED50 refers to the midpoint of the dose-response relation.

On to `Cc1ccccc1C1=C(c2ccc(S(C)(=O)=O)cc2)OC(C)(C)C1=O`, for which the figures for the IC50 in assay [1] and in assay [2] were 56100 nM and 842 nM, respectively.

Molecule `CC1(C)OC(c2ccc(S(C)(=O)=O)cc2)=C(c2cccc(Cl)c2)C1=O` displayed an Inhibition in assay [3] of 32%.

As to `CC1(C)OC(c2ccc(S(C)(=O)=O)cc2)=C(c2ccccc2)C1=O`, the IC50 in assay [1] was 8760 nM; in assay [2], 146 nM.

`CC1(C)OC(c2ccc(S(C)(=O)=O)cc2)=C(c2cccc(F)c2)C1=O`: the 50% effective dose (ED50) in assay [4] worked out at 0.08 mg/kg/day.

With `CC1(C)OC(c2ccc(S(C)(=O)=O)cc2)=C(c2cc(F)cc(F)c2)C1=O`, in assay [4], the ED50 was determined as 0.03 mg/kg/day. The molecule further gave a half-maximal inhibitory concentration (IC50) in assay [2] of 79.3 nM.

As for `CC1(C)OC(c2ccc(S(C)(=O)=O)cc2)=C(c2cccc(C(F)(F)F)c2)C1=O`, in assay [4], the median effective dose (ED50) was determined as 0.06 mg/kg/day. The results for the half-inhibitory concentration (IC50) in assay [1] and in assay [2] were 7310 nM and 122 nM, respectively.

Consider `Cc1ccc(-c2cc(C(F)(F)F)nn2-c2ccc(S(N)(=O)=O)cc2)cc1` [CELECOXIB], for which, in assay [4], the 50% effective dose (ED50) was determined as 0.2 mg/kg/day. The Inhibition in assay [3] was determined as 31%.

The molecule `CS(=O)(=O)c1ccc(C2=C(c3ccccc3)C(=O)OC2)cc1` [ROFECOXIB] gave a 50% inhibitory concentration (IC50) in assay [2] of 191 nM.
